Test results as given in ChEMBL document CHEMBL1123540, “Potential antitumor agents. 45. Synthesis, DNA-binding interaction, and biological activity of triacridine derivatives” (J Med Chem, 1986).
Where “and” joins values, the source holds several entries; their conditions need not be identical. Equal values may be shown once.

Columns and labels:
[1] = In vitro inhibition of Escherichia coli DNA-dependent RNA polymerase using both calf thymus and phage T7 DNA template
Procedure, shortened: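 E. coli RNA polymerase (0.65 μg) added to template DNA (2.5 μg; calf thymus or phage T7) plus drug. TCA-pyrophosphate precipitates counted by scintillation; IC50 from inhibition curves, mean of 2–4 determinations.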

[2] = tested on: P388; experiment: Percentage increase in life span (ILS) of compound treated tumor-bearing animals compared to tumor-bearing controls when treated at the optimal dose.; format: functional, Mus musculus
Procedure, shortened: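 P388 leukemia: 10^6 cells inoculated intraperitoneally; drug given i.p. in 30% v/v ethanol-water on days 1, 5 and 9. Dose is in mg/kg per day. ILS is the percent increase in lifespan over untreated tumor-bearing controls at the optimal dose. Values above 20% count as significant.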

[3] = tested on: Nucleic Acid; experiment: Inhibitory concentration against ethidium bromide binding to DNA [poly(dA-dT)]; format: nucleic-acid assay
Procedure, shortened: (§1)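 C50 is the micromolar drug concentration displacing 50% of ethidium bromide already bound to DNA, read by fluorescence. It is used as a comparative measure of DNA binding.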

[4] = tested on: P388; experiment: Optimal dose administered ip as a solution in 0.1 mL of 30% v/v ethanol-water after intraperitoneal inoculation of 10e6 P388 leukemia cells.; format: functional, Mus musculus
Procedure, shortened: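 P388 leukemia cells (10^6) inoculated ip. Drug given ip in 30% v/v ethanol-water on days 1, 5 and 9, in mg/kg per day. The optimal dose is the one giving the best increase in lifespan over untreated tumor-bearing controls; >20% counted significant.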

[5] = tested on: Nucleic Acid; experiment: Inhibitory concentration against ethidium bromide binding to DNA [poly(dG-dC)]; format: nucleic-acid assay; procedure, shortened: as §1
[6] = tested on: L1210; experiment: Concentration of compound required to inhibit growth of L1210 leukemia cells in culture by 50%; format: functional, cell-based; conditions: Mus musculus
Procedure, shortened: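 L1210 leukemia cells grown in culture with continuous drug exposure for 70 h; IC50 in nanomolar, drug concentration giving 50% growth inhibition.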

SMILES	IC50 [1]	C50 [3] [µM]	C50 [5] [µM]	IC50 [6] [nM]	ILS [2] [%]	Optimal dose [4] [mg/kg/day]
Cl.O=C(CCCC(=O)NCCCCCNc1c2ccccc2nc2ccccc12)NCCCCCNc1c2ccccc2nc2ccccc12	5.2 µM and 4.2 µM	0.28	0.24	170	33	20
Cl.O=C(CCCC(=O)NCCCCNc1c2ccccc2nc2ccccc12)NCCCCNc1c2ccccc2nc2ccccc12	4.6 µM and 4.1 µM	0.28	0.13	240	30	20
Cl.O=C(CCCC(=O)NCCNc1c2ccccc2nc2ccccc12)NCCNc1c2ccccc2nc2ccccc12	9.2 µM and 6.7 µM	0.3	0.29	3080	–	30
NC(CC(=O)NCCCNc1c2ccccc2nc2ccccc12)CC(=O)NCCCNc1c2ccccc2nc2ccccc12	4.2 µM and 3.1 µM	0.09	0.21	470	–	–
Cl.O=C(CCCC(=O)NCCCNc1c2ccccc2nc2ccccc12)NCCCNc1c2ccccc2nc2ccccc12	7.5 µM and 6.2 µM	–	–	350	–	13.3
Cl.O=C(CC(CC(=O)NCCCCCNc1c2ccccc2nc2ccccc12)Nc1c2ccccc2nc2ccccc12)NCCCCCNc1c2ccccc2nc2ccccc12	4.1 µM and 4.5 µM	0.35	0.25	580	21	8.9
Cl.O=C(CC(CC(=O)NCCCCNc1c2ccccc2nc2ccccc12)Nc1c2ccccc2nc2ccccc12)NCCCCNc1c2ccccc2nc2ccccc12	5.9 µM and 5.4 µM	0.08	0.13	2300	–	8.9
Cl.O=C(CC(CC(=O)NCCCCCCNc1c2ccccc2nc2ccccc12)Nc1c2ccccc2nc2ccccc12)NCCCCCCNc1c2ccccc2nc2ccccc12	4.1 µM and 4 µM	0.11	0.11	350	21	20

Further lines, with some results ahead:

IC50 [1]	C50 [3] [µM]	C50 [5] [µM]	IC50 [6] [nM]	SMILES	ILS [2] [%]	Optimal dose [4] [mg/kg/day]
4.6 µM and 3.7 µM	0.1	0.14	590	Cl.O=C(CC(CC(=O)NCCCCCCCNc1c2ccccc2nc2ccccc12)Nc1c2ccccc2nc2ccccc12)NCCCCCCCNc1c2ccccc2nc2ccccc12	–	20
4.9 µM and 4.7 µM	0.22	0.33	250	Cl.O=C(CCCC(=O)NCCCCCCNc1c2ccccc2nc2ccccc12)NCCCCCCNc1c2ccccc2nc2ccccc12	–	45
30.3 µM and 30 µM	0.43	0.38	5900	Cl.O=C(CC(CC(=O)NCCNc1c2ccccc2nc2ccccc12)Nc1c2ccccc2nc2ccccc12)NCCNc1c2ccccc2nc2ccccc12	–	3.9
6.2 µM and 4.5 µM	0.15	0.23	960	Cl.O=C(CCCC(=O)NCCCCCCCNc1c2ccccc2nc2ccccc12)NCCCCCCCNc1c2ccccc2nc2ccccc12	–	30
13.2 µM and 12.8 µM	0.1	0.19	800	Cl.O=C(CC(CC(=O)NCCCNc1c2ccccc2nc2ccccc12)Nc1c2ccccc2nc2ccccc12)NCCCNc1c2ccccc2nc2ccccc12	–	8.9
